# Results reported in ChEMBL document CHEMBL4602720, “Degradation versus Inhibition: Development of Proteolysis-Targeting Chimeras for Overcoming Statin-Induced Compensatory Upregulation of 3-Hydroxy-3-methylglutaryl Coenzyme A Reductase” (J Med Chem, 2020).
# Active and inactive are the calls of the source.
# What was measured:
# [1] = biological target: T1, Protein cereblon/3-hydroxy-3-methylglutaryl-coenzyme A reductase (Cricetulus griseus) (UniProt P00347+G3H338); assay: Protac activity at CRBN/HMGCR in Insig-1/Insig-2 deficient Chinese hamster SRD15 cells assessed as HMGCR level at 0.3 uM after 16 hrs by immunoblotting analysis (reference value: 1)
# Outline: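 Dose-response in SRD15 cells in Medium A with 5% FBS, 16 h treatment, DMSO final 0.1% or lower. RIPA lysates immunoblotted for HMGCR. HMGCR densitometry normalized to actin, with the DMSO group set to 1. Three repeats. DC50 is taken from a dose-response fit of the semi-quantitative blots, mean of 3 independent experiments.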
# Target sequence in this assay (G3H338 1-445 partner): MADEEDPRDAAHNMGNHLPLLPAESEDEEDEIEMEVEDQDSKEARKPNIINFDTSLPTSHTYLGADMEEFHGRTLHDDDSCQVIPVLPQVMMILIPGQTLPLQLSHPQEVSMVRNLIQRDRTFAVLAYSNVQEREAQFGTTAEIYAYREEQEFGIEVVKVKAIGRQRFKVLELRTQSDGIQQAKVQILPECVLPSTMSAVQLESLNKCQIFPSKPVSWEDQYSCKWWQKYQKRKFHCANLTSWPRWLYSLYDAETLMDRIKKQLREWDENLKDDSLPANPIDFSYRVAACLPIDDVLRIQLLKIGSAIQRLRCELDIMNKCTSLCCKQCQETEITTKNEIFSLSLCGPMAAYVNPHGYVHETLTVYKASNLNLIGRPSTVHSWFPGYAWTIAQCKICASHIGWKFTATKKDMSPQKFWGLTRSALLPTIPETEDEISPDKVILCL
# Target sequence in this assay (P00347 whole entry): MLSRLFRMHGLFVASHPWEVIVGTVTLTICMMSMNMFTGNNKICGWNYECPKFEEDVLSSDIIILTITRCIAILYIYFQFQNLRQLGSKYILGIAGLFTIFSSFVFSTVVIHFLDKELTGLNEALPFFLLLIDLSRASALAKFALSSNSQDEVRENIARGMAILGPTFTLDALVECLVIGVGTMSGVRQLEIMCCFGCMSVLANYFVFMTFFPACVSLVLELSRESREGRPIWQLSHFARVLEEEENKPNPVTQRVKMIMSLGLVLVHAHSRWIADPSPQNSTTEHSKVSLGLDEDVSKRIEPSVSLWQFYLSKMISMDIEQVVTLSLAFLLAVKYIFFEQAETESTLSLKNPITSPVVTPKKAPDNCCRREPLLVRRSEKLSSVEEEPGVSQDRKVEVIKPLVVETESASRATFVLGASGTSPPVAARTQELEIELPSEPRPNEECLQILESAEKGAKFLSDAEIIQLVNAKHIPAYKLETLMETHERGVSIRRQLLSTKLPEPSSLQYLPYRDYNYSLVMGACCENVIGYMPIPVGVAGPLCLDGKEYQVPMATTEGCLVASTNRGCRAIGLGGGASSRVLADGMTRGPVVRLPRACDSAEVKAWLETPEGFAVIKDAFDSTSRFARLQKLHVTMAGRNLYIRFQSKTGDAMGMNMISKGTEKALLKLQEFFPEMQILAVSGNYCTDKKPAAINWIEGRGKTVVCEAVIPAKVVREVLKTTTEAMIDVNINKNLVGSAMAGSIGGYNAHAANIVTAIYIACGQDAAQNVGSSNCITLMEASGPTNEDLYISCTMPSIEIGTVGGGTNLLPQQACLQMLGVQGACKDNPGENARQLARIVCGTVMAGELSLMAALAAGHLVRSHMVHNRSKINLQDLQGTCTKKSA
# [2] = biological target: T1, Protein cereblon/3-hydroxy-3-methylglutaryl-coenzyme A reductase (Cricetulus griseus); assay: Protac activity at CRBN/HMGCR in Insig-1/Insig-2 deficient Chinese hamster SRD15 cells assessed as HMGCR level at 1 uM after 16 hrs in presence of 0.1 uM atorvastatin by immunoblotting analysis (reference value: 1)
# Target sequence in this assay (G3H338 1-445 partner): as the sequence (G3H338 1-445 partner) above
# Target sequence in this assay (P00347 whole entry): as the sequence (P00347 whole entry) above
# [3] = biological target: T1, Protein cereblon/3-hydroxy-3-methylglutaryl-coenzyme A reductase (Cricetulus griseus); assay: Protac activity at CRBN/HMGCR in Insig-1/Insig-2 deficient Chinese hamster SRD15 cells assessed as HMGCR level at 1 uM after 16 hrs in presence of 1 uM pomalidomide by immunoblotting analysis (reference value: 1)
# [4] = Effect on HMGCR mRNA expression in Chinese hamster SRD15 cells at 1 uM after 16 hrs by quantitative real-time PCR analysis; type: ADME, Cricetulus griseus
# Outline: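 SRD15 cells (Insig-1/Insig-2-deficient CHO-7) in Medium A with 5% FBS, compound for 16 h; Hmgcr mRNA by quantitative real-time PCR in triplicate, comparative CT method normalized to hamster GAPDH, control defined as 1; mean ± s.d., n = 3 independent experiments.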
# [5] = biological target: Protein cereblon/3-hydroxy-3-methylglutaryl-coenzyme A reductase (Homo sapiens) (UniProt P04035+Q96SW2); assay: Protac activity at human Flag-tagged CRBN/Myc-tagged HMGCR expressed in HEK293T cells assessed as induction of HMGCR immunoprecipitation at 1 uM preincubated for 16 hrs followed by MG132 addition addition and measured after 5 hrs in presence of MG132 by Western blot analysis; type: cell-based; conditions: HEK-293T
# Sequence of Protein cereblon/3-hydroxy-3-methylglutaryl-coenzyme A reductase (Homo sapiens) (P04035 whole entry, looked up, the tested form may be a part): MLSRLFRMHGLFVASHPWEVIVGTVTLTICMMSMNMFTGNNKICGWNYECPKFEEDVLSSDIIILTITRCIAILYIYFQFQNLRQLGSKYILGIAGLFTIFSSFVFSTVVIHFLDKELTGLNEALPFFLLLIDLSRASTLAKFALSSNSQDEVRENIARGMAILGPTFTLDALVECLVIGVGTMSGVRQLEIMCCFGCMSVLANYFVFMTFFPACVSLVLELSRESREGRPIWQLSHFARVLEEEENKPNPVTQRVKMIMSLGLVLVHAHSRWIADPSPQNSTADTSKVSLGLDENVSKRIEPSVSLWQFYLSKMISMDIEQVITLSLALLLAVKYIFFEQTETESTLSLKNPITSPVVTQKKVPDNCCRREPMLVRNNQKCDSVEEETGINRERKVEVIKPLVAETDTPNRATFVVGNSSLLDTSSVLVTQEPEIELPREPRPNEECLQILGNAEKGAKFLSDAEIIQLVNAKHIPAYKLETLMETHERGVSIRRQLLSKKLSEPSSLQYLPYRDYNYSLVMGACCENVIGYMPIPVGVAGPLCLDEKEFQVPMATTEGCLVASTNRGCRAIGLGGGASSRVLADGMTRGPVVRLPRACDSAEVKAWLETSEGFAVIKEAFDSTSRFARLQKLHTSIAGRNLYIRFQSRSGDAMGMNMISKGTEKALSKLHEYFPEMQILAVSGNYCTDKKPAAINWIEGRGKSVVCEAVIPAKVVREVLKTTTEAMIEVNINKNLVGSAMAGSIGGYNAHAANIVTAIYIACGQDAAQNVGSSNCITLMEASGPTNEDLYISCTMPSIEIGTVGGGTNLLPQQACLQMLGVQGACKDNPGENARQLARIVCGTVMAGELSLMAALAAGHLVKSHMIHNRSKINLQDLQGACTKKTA
# Sequence of Protein cereblon/3-hydroxy-3-methylglutaryl-coenzyme A reductase (Homo sapiens) (Q96SW2 whole entry, looked up, the tested form may be a part): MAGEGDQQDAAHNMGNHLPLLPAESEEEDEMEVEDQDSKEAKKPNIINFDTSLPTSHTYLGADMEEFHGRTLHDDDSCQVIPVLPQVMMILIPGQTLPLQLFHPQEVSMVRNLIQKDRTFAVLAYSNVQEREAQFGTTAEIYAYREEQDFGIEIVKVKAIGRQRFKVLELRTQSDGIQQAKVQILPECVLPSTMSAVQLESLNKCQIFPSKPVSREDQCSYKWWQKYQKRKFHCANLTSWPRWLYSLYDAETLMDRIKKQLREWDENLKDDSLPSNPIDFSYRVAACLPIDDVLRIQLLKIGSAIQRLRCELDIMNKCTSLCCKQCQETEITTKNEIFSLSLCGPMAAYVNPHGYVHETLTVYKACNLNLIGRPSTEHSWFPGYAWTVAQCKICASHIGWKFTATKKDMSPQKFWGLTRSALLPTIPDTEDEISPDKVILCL
# [6] = biological target: T2, Thioredoxin domain-containing protein 11 (Homo sapiens) (UniProt Q6PKC3); assay: Activation of TXNDC11 (unknown origin)
# T2 sequence (whole entry): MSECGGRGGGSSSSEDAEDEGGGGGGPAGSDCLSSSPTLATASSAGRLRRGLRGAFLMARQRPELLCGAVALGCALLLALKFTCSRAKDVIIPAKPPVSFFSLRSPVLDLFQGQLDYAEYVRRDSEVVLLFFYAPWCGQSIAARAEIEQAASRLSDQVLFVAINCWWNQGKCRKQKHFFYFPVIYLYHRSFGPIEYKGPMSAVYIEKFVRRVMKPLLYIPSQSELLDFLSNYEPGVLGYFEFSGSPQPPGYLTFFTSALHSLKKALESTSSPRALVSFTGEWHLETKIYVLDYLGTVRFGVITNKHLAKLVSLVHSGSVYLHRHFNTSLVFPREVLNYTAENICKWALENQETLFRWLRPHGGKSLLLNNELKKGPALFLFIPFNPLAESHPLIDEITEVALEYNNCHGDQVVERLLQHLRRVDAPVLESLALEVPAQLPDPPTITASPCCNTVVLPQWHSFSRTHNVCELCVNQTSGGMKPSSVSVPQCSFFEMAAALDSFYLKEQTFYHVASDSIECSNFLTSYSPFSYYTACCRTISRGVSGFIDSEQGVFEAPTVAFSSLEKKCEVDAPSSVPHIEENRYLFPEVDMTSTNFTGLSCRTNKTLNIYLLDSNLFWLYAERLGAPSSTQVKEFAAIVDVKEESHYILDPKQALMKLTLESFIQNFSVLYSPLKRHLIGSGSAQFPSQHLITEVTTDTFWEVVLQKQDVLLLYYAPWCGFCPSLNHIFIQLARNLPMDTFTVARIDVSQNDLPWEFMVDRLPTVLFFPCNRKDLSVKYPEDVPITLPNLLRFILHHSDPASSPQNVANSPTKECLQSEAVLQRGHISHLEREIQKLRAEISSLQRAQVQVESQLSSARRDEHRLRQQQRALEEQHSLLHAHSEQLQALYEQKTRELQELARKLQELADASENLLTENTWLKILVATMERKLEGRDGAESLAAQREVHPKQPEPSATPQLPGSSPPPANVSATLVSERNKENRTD
# Huh-7 = assay: Inhibition of cholesterol biosynthesis in human HuH7 cells preincubated for 14 hrs and followed by addition of 14C-acetate and measured after 2 hrs by TL method; type: functional, cell-based
# Outline: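 Sterol-depleted Huh7 cells (Medium B plus 5% lipoprotein-deficient serum) treated at varying concentrations for 14 h, pulse-labelled with ¹⁴C-acetate 1 μCi/μL for 2 h, washed, lysed in 0.1 M NaOH; lipids separated by TLC, ¹⁴C-cholesterol read by phosphorimager, DMSO set to 1.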
compound,measurement,setting,value
CC(C)c1c(C(=O)Nc2ccccc2)c(-c2cccc(OCCCc3cn(CCOCCOCCOCCOCCNc4cccc5c4C(=O)N(C4CCC(=O)NC4=O)C5=O)nn3)c2)c(-c2ccc(F)cc2)n1CC[C@@H](O)C[C@@H](O)CC(=O)O (some centres not stated),fold change (FC),[1],0.4
same,fold change (FC),[2],0.9
same,fold change (FC),[3],1
same,Activity,[4],Non-Toxic
same,Activity,[5],Active
same,fold change (FC),[6],7
same,inhibition,Huh-7,Active
